PubChem BioAssay AID504837 (Johns Hopkins Ion Channel Center, 2011)
“And” between values parts separate entries of the source, which are not always exact repeats. Equal values may be shown once. The source made the active and inactive calls.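 How the source made its calls: active means lowers KCNQ2 potassium channel current at one or more tested doses and a dose response curve can be fitted; inactive means no current drop at any dose, or no curve.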

target: Potassium voltage-gated channel subfamily KQT member 2 (Rattus norvegicus) (UniProt O88943); test: blockers of rat KCNQ2 potassium current – automated electrophysiology, CHO cells, orthogonal assay for KCNQ2 inhibitor project, SAR follow-up (AID 504837); conditions: automated patch clamp current
Sequence (O88943 whole entry, looked up): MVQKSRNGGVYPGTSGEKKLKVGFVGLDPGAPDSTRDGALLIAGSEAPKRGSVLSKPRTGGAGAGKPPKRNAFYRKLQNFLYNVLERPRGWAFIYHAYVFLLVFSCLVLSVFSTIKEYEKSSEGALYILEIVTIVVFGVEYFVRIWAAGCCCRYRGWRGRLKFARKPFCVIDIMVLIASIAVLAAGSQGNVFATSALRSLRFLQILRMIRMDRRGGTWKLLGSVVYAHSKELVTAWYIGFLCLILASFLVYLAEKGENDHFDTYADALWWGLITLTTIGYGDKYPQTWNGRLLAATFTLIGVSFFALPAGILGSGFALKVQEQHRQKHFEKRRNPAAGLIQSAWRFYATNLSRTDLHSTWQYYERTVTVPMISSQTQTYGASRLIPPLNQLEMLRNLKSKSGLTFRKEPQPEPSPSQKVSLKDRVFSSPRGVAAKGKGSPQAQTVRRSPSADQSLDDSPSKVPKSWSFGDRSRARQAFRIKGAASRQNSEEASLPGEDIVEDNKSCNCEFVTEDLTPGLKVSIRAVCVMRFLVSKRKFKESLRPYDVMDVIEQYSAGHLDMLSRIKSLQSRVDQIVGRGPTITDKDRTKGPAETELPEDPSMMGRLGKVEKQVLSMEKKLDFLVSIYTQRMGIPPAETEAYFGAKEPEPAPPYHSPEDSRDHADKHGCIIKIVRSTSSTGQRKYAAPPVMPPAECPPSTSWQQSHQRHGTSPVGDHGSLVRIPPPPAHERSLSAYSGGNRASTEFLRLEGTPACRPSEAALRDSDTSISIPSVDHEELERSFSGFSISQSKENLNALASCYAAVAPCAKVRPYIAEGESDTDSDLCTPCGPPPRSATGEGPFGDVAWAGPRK
How it was run: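 Material: KCNQ2-expressing CHO cells / Doses: concentration series of test compound, several concentrations / Technique: automated amphotericin-perforated patch clamp recording / Replication: quadruplicate per concentration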

SMILES | IC50
O=C(NCC(c1cccs1)N1CCOCC1)C1CCCCC1 (configuration not stated) | 2930 nM
O=C(NCC(c1cccs1)N1CCOCC1)C12CC3CC(CC(C3)C1)C2 (configuration not stated) | 910 nM and 440 nM
O=C(CC1CCCCC1)NCC(c1cccs1)N1CCOCC1 (configuration not stated) | 1730 nM
O=C(NCC(c1ccco1)N1CCOCC1)C(c1ccccc1)c1ccccc1 (configuration not stated) | 1200 nM
Cc1ccc(OCCC(=O)NCC(c2cccs2)N2CCOCC2)cc1 (configuration not stated) | 8980 nM
CC1Oc2ccccc2OC1C(=O)NCC(c1cccs1)N1CCOCC1 (configuration not stated) | 8360 nM
O=C(NC[C@H](c1cccs1)N1CCOCC1)C12CC3CC(CC(C3)C1)C2 | 8480 nM
O=C(NC[C@@H](c1cccs1)N1CCOCC1)C12CC3CC(CC(C3)C1)C2 | 140 nM
CC1(C(=O)NCC(c2cccs2)N2CCOCC2)CC1(Cl)Cl (configuration not stated) | 9510 nM
O=C(NCC(c1cccs1)N1CCOCC1)C1COc2ccc(Cl)cc2C1 (configuration not stated) | 3200 nM

same assay, conditions: automated patch clamp current, at 30 µM (top of the series)

SMILES | current change, negative = inhibition
CN1CCN(C(CNC(=O)CC(C)(C)C)c2cccs2)CC1 (configuration not stated) | inactive
CC(C)(C)C1CCC(C(=O)NCC(c2cccs2)N2CCOCC2)CC1 (configuration not stated) | inactive
Cc1ccc(C(CNC(=O)C2CCC2)N2CCOCC2)o1 (configuration not stated) | inactive
Cc1ccc(OCCC(=O)NCC(c2cccs2)N2CCOCC2)cc1 (configuration not stated) | inactive
CCCCC1CCC(C(=O)NCC(c2ccco2)N2CCOCC2)CC1 (configuration not stated) | inactive
O=C(NCC(c1ccco1)N1CCOCC1)C1CC1 (configuration not stated) | inactive
CC(C)(C)C(=O)NCC(c1cccs1)N1CCOCC1 (configuration not stated) | inactive
O=C(NCC(c1ccco1)N1CCOCC1)C1CCCCC1 (configuration not stated) | inactive
CC(C)C(=O)NCC(c1cccs1)N1CCOCC1 (configuration not stated) | inactive
CCC(CC)C(=O)NCC(c1ccco1)N1CCOCC1 (configuration not stated) | inactive
CN1CCN(C(CNC(=O)C23CC4CC(CC(C4)C2)C3)c2cccs2)CC1 (configuration not stated) | inactive
CC(C)(C)c1ccc(OCCC(=O)NCC(c2cccs2)N2CCOCC2)cc1 (configuration not stated) | inactive
CC(C)CC(=O)NCC(c1cccs1)N1CCOCC1 (configuration not stated) | inactive
CCCCC1CCC(C(=O)NC[C@@H](c2ccco2)N2CCOCC2)CC1 (some centres not stated) | inactive
Cc1ccc(C(CNC(=O)C2(C)CC2(Cl)Cl)N2CCOCC2)o1 (configuration not stated) | inactive
COc1ccccc1C(=O)NCC(c1cccs1)N1CCOCC1 (configuration not stated) | inactive
Cc1ccc(OCC(=O)NCC(c2cccs2)N2CCOCC2)cc1 (configuration not stated) | inactive
